The bioavailability is dose-corrected exposure relative to a reference, in per cent. As a reminder, the IC50 is the concentration that inhibits the measured activity by half. Broadly, the AUC is concentration integrated over time. Broadly, the Cmax is the highest concentration seen after dosing. The term half-life denotes the time needed for the level to fall by half in the phase considered. A word on the inhibition: it is the relative decrease from the control value, in per cent.

From ChEMBL document CHEMBL1131493, “Inhibitors of farnesyl protein transferase. 4-Amido, 4-carbamoyl, and 4-carboxamido derivatives of 1-(8-chloro-6,11-dihydro-5H-benzo[5,6]- cyclohepta[1,2-b]pyridin-11-yl)piperazine and 1-(3-bromo-8-chloro-6,11- dihydro-5H-benzo[5,6]cyclohepta[1,2-b]pyridin-11-yl)piperazine” (J Med Chem, 1998) come the findings set out here.

Data set [1] can be described thus: Oral bioavailability in mouse (nude) (dose 25 mg/kg i.v.). The data set is classed as ADME, organism-based. Conditions: in vivo.
Data set [2] addresses T1, Protein farnesyltransferase (Homo sapiens, UniProt P49354+P49356). Kind of data set: Inhibition of Farnesyltransferase from Ras-CVLS or Ras-CVLL in Cos-7 monkey kidney cells. It is filed as cell-based, Chlorocebus aethiops.
A short description of data set [3]: In vivo antitumor efficacy in nude mice by injecting a dose of 25 mg/kg, as HCl salt in saline solution, perorally and the total drug exposure was determined (0-24hr). It is filed as ADME, organism-based. More on the design: time < 24 hr, dose 25 mg/kg, route oral. Conditions: mouse, po.
Data set [4] concerns the target geranylgeranyltransferase type-I (Rattus norvegicus, UniProt P53610+Q04631). Kind of data set: Inhibition of rat Geranylgeranyl transferase (GGPT). The data set is classed as protein-complex assay.
A short description of data set [5]: (§1) Maximal plasma concentration in nude mice after 25 mg/kg oral dose. It is filed as ADME, organism-based. Also noted: dose 25 mg/kg, route oral. Particulars: mouse.
Data set [6] can be described thus: In vivo antitumor efficacy in nude mice by injecting a dose of 25 mg/kg, as HCl salt in saline solution, iv and the serum half-life was determined. More on the design: dose 25 mg/kg, route intravenous. It is filed as ADME, organism-based. Particulars: mouse.
The target of data set [7] is T1, Protein farnesyltransferase. Description: In vitro inhibition of farnesyltransferase farnesylation of the H-ras oncogene. It is filed as protein-complex assay.
For data set [8], the system named is Mus musculus. Description: In vivo antitumor efficacy in nude mice by injecting a dose of 25 mg/kg, as HCl salt in saline solution, perorally and the duration of action was reported. The data set is classed as ADME, organism-based. More on the design: dose 25 mg/kg, route oral. Conditions: po.
A short description of data set [9]: In vivo antitumor efficacy in nude mice by injecting a dose of 25 mg/kg, as HCl salt in saline solution, iv and the total drug exposure was determined. (0-24hr). The data set is classed as ADME, organism-based. Also noted: time < 24 hr, dose 25 mg/kg, route intravenous. Conditions: mouse.
Data set [10] can be described thus: Oral bioavailability in mouse (nude) (dose of 25 mg/kg). The data set is classed as ADME, organism-based. Particulars: in vivo. A digest of the protocol:
(§2)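 Serum pharmacokinetics in nude mice or cynomolgus monkeys after oral (po) or iv dosing. Compounds were given as hydrochloride salts in 20% HPβCD unless otherwise noted. Other formulations were the hydrochloride salt in saline, the micronized free base in 20% HPβCD or corn oil (po) with saline for iv, or the hydrochloride salt in 0.4% methyl cellulose (po).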

Data set [11] in a line: In vivo antitumor efficacy in nude mice 0-24 hr after iperoral dose of 25 mg/kg expressed as Area under the curve. The data set is classed as ADME, organism-based. More on the design: time < 24 hr, dose 25 mg/kg. Particulars: mouse, po. A digest of the protocol: as §2
A short description of data set [12]: as §1. It is filed as ADME, organism-based. Also noted: dose 25 mg/kg, route oral. Particulars: mouse. The method, boiled down: as §2
The source holds these as a separate data set.

Data set [13] in a line: In vivo antitumor efficacy in nude mice 0-24 hr after intravenous dose of 25 mg/kg expressed as Area under the curve. It is filed as ADME, organism-based. Also noted: time < 24 hr, dose 25 mg/kg, route intravenous. Particulars: mouse. A digest of the protocol: as §2
A short description of data set [14]: In vivo antitumor efficacy after peroral dose of 25 mg/kg expressed as duration for which compound was present above IC50. It is filed as ADME, organism-based. More on the design: dose 25 mg/kg, route oral. Conditions: po. The method, boiled down: as §2
Data set [15] can be described thus: In vivo antitumor efficacy in nude mice 0-24 hr after peroral dose of 25 mg/kg expressed as Area under the curve. Also noted: time < 24 hr, dose 25 mg/kg, route oral. It is filed as ADME, organism-based. Particulars: nude, mouse, po. The method, boiled down:
as §2

The nature of data set [16]: In vivo antitumor efficacy in nude mice by injecting a dose of 25 mg/kg iv and serum half-life was determined. More on the design: dose 25 mg/kg, route intravenous. Particulars: mouse. It is filed as ADME, organism-based. The method, boiled down:
as §2

Data set [17] concerns Mus musculus. Kind of data set: In vivo antitumor efficacy after peroral dose of 25 mg/kg in mice expressed as duration for which compound was present above IC50. It is filed as ADME, organism-based. More on the design: dose 25 mg/kg, route oral. Conditions: po. A digest of the protocol:
as §2

Data set [18] is described as follows: In vivo antitumor efficacy peroral dose of 25 mg/kg expressed as duration for which compound was present above IC50. The data set is classed as ADME, organism-based. Conditions: po. Also noted: dose 25 mg/kg, route oral. The method, boiled down:
as §2

Data set [19] can be described thus: In vivo antitumor efficacy in nude mice after peroral dose of 25 mg/kg expressed as Area under the curve. The data set is classed as ADME, organism-based. More on the design: dose 25 mg/kg, route oral. Particulars: mouse, po. A digest of the protocol: as §2
Data set [20] deals with T1, Protein farnesyltransferase. Description: In vitro inhibition of farnesyltransferase farnesylation of H-ras at […].

The structures appear in SMILES notation.

In data set [1], `CNC(=O)N1CCC(CC(=O)N2CCN(C3c4ccc(Cl)cc4CCc4cc(Br)cnc43)CC2)CC1` (centres undefined) had a bioavailability of 100%. Further, the IC50 was 0.75 µM in [2], above 35 µM in [4] and 0.05 µM in data set [7]. Also, the AUC at 24 h in data set [3] came to 33.3 µg·h/mL; in [9] it was 9.9 µg·h/mL. For the same molecule, in data set [5], the Cmax amounted to 80 µM. For the same molecule, the half-life in [6] was 30 min. In the data set with Mus musculus [8], the “Time above IC50” value amounted to 4 h.

In data set [10], `O=C(Cc1cc[n+]([O-])cc1)N1CCN([C@@H]2c3ccc(Cl)cc3CCc3cccnc32)CC1` registered a bioavailability of 53%. The AUC at 24 h in [11] turned out to be 6 µg·h/mL; in [13], 11.3 µg·h/mL. The half-life in [6] is 66 min. In [12], the Cmax was 3 µM. 1.2 µM corresponded to half-maximal inhibition in data set [7] (IC50). Moreover, in data set [14], the “Time above IC50” value stood at 2 h.

In the case of `CC(=O)N1CCC(CC(=O)N2CCN(C3c4ccc(Cl)cc4CCc4cc(Br)cnc43)CC2)CC1` (centres undefined), the bioavailability in data set [1] is 28.8%. The IC50 was 0.59 µM in data set [2], above 34 µM in data set [4] and 0.102 µM in data set [7]. For the same molecule, the AUC at 24 h in data set [3] stood at 2.74 µg·h/mL; in data set [9], 9.51 µg·h/mL. This molecule gave a Cmax in data set [5] of 3 µM. The half-life in data set [6] was 22.2 min. Further, in the data set with Mus musculus [8], the “Time above IC50” value came out at 2 h.

`CC(C)(C(=O)N1CCN(C2c3ccc(Cl)cc3CCc3cc(Br)cnc32)CC1)c1ccc[n+]([O-])c1` (centres undefined) had a bioavailability in data set [10] of 47%. Besides, the IC50 in data set [2] was 2.2 µM; in [7], 0.38 µM. For the same molecule, the AUC at 24 h in data set [15] amounted to 11.7 µg·h/mL; in [13] it was 25 µg·h/mL. The molecule further had a half-life in data set [16] of 36 min. The molecule further yielded a Cmax in data set [12] of 11 µM. Further, in the data set with Mus musculus [17], the “Time above IC50” value is 4 h.

For the molecule `O=C(Cc1ccncc1)N1CCN(C2c3ccc(Cl)cc3CCc3cc(Br)cnc32)CC1` (centres undefined), the bioavailability in data set [10] is 20.8%. For the same molecule, the IC50 in data set [2] is 0.38 µM; in data set [4], above 39 µM; in [7] it was 0.012 µM. The molecule further had an AUC at 24 h in [15] of 1.1 µg·h/mL. For the same molecule, the half-life in [16] is 44.4 min. In [12], this molecule displayed a Cmax of 0.9 µM. In data set [18], the “Time above IC50” value stood at 6 h. The AUC in data set [19] was 1.1 µg·h/mL.

As to `O=C(Cc1ccc[n+]([O-])c1)N1CCN(C2c3ccc(Cl)cc3CCc3cccnc32)CC1` (centres undefined), the bioavailability in [10] turned out to be 89%. For the same molecule, the AUC at 24 h was found to be 11 µg·h/mL in data set [15] and 12.3 µg·h/mL in [13]. Also, the half-life in data set [16] is 36 min. The Cmax in data set [12] worked out at 12 µM. For the same molecule, the “Time above IC50” value in the data set on Mus musculus [17] worked out at 4 h.

`CN(C(=O)N1CCN(C2c3ccc(Cl)cc3CCc3cccnc32)CC1)c1ccncc1` (centres undefined) showed an inhibition in data set [20] of 0%.
